Here are results for 5 molecules from article PMC6468299 (Nucleic Acids Research, 2019).

In general, IC50 refers to the concentration that inhibits the measured activity by half. Broadly, the IC90 is the point of the concentration-response curve where the effect stands at 90%. Lower therefore signals an effect from little substance.

Each structure is given as a SMILES string. Marks after values point to notes of the source that are not given here.

For test [1], the target named is T1, DNA polymerase γ (Pol-γ) (Homo sapiens, UniProt P54098).
T1 sequence (P54098 1-1239): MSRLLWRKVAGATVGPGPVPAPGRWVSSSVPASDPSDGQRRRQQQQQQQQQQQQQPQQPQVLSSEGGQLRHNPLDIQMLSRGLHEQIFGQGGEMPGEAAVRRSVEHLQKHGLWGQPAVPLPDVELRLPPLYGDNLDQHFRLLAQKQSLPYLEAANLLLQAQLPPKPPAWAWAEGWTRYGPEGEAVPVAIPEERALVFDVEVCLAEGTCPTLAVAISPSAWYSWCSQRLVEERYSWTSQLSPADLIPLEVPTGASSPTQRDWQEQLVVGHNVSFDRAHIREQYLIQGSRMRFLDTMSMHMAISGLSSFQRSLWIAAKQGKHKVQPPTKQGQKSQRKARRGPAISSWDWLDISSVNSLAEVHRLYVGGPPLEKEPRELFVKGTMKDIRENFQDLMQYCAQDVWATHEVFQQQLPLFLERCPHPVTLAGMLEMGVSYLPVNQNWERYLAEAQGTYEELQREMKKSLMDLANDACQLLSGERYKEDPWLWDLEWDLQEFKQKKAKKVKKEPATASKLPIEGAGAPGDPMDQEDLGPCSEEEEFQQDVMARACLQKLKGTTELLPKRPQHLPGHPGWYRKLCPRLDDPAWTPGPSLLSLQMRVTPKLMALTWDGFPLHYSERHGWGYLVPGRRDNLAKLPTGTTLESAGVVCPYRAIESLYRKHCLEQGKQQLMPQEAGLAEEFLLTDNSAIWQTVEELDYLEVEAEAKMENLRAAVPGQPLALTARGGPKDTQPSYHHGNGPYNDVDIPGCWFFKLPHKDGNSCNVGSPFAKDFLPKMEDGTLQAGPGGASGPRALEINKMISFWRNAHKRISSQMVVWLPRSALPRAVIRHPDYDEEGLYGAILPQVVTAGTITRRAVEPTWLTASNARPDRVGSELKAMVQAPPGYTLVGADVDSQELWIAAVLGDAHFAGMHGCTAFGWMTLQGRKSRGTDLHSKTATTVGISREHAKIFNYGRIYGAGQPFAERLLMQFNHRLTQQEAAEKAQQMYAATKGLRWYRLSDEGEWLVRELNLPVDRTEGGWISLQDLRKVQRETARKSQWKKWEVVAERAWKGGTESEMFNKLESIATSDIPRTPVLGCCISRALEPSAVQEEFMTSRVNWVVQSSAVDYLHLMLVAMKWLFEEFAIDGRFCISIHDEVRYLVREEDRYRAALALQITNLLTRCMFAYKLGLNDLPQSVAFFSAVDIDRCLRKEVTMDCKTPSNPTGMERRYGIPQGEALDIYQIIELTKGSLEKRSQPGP
Briefly: DNA polymerase inhibition assay, Pol-γ. The test is classed as biochemical. Particulars: 1 h, 3H-dTTP incorporation. In a few lines: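 Reactions contained 25 μM each dATP/dCTP/dGTP, 25 nM TTP plus 1 μCi ³H-TTP, 160 nM template/primer, and serially diluted test nucleotide (0–200 μM). Incubation was 1 h at 37°C, stopped with TCA (10% final). DNA was precipitated 40 min at 4°C, washed and scintillation-counted; inhibition was taken from reduced radioactivity.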

In test [2] the test system is human mitochondrial Pol-γ. The following applies: absence of endogenous dNTPs; cited from earlier work.
Test [3] has as its target Human mitochondrial RNA polymerase (POLRMT) (Homo sapiens, UniProt O00411). Description: POLRMT primer extension. It is filed as biochemical. In a few lines:
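Reactions contained 200 nM DNA template, 25 nM Atto-425-labelled 12-mer RNA primer and 300 nM human POLRMT. Substrate was 1 mM NTP or 2′-F-NTP, or mixtures from 100:1 to 1:100 (1:1 both 1 mM). Products were resolved by fluorescence anion-exchange HPLC (ex 436/em 485 nm, pH 11 NaBr gradient). Products under 1.0% peak area were called not detected.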

Test [4] concerns the target DNA polymerase β (Pol-β) (Homo sapiens, UniProt P06746). Description: DNA polymerase inhibition assay, Pol-β. The test is classed as biochemical. Particulars: 1 h, 3H-dTTP incorporation. The method in brief: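 Reactions contained 25 μM each dATP/dCTP/dGTP, 25 nM TTP plus 1 μCi ³H-TTP, 160 nM template/primer, and serially diluted test nucleotide (0–200 μM). Incubation was 1 h at 37°C. DNA was TCA-precipitated, washed and counted; inhibition was taken from reduced incorporation. ddNTPs served as positive control.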

Human mitochondrial RNA polymerase (POLRMT), sequence (O00411 42-1230): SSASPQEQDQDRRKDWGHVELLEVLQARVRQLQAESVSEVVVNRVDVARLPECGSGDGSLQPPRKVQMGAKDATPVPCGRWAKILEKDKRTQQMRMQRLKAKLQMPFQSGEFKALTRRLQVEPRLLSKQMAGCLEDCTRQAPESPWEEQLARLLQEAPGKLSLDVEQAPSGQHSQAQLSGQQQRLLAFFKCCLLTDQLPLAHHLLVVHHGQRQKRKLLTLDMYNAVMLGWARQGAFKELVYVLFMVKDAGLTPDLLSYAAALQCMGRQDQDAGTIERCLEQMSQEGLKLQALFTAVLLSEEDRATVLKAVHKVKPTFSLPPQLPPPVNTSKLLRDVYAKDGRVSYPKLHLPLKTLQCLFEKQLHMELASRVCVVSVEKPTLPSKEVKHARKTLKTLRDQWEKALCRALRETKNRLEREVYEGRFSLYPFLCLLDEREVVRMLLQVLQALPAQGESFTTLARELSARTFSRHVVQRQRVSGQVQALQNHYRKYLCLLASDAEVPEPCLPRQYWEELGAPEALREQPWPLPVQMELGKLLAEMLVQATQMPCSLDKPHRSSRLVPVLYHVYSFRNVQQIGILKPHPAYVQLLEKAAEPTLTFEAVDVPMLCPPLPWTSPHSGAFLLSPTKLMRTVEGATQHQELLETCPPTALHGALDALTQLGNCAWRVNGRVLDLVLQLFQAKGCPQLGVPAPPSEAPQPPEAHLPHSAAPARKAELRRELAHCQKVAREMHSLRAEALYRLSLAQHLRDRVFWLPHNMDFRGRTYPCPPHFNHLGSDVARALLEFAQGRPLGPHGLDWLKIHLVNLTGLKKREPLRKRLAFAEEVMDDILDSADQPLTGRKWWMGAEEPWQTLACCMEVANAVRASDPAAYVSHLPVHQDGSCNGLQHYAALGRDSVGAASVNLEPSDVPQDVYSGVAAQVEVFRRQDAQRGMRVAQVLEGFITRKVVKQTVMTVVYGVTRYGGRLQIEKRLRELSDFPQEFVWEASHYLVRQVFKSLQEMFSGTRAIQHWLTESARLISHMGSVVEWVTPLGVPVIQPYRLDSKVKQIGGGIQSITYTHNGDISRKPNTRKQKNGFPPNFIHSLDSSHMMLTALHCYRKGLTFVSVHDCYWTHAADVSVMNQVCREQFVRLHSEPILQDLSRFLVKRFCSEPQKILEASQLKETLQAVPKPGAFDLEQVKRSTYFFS

Consider `O=c1[nH]c(=O)n([C@@H]2O[C@H](COP(=O)(O)OP(=O)(O)OP(=O)(O)O)[C@@H](O)[C@@H]2F)cc1I` [FIAU-TP, fialuridine triphosphate, reference compound], for which the IC50 in test [1] amounted to 1.04 µM; in test [4], 0.37 µM. Moreover, the IC90 in test [1] was 13.4 µM; in test [4] it was 5.56 µM. For the same molecule, the “misincorporation frequency relative to the natural dTTP/dNTP” value in test [2] is 125%. For the same molecule, the “% 2′-F product” value in test [3] (F only) was 21.0^a %; in test [3] (Native:F ratio 1:1) it was “ND (not detected (integration peak area <1.0%))”; in test [3] (Native:F ratio 1:10) it was “ND (not detected (integration peak area <1.0%))”; in test [3] (Native:F ratio 1:100), 1.1^b %. For the same molecule, the “% Native product” value in test [3] (Native only (no 2′-F-NTP)) was 34.6^a %; in test [3] (Native:F ratio 1:1) it was 25.1^a %; in test [3] (Native:F ratio 1:10), 25.4^a %; in test [3] (Native:F ratio 1:100) it was 24.10^b %.
`O=c1ccn([C@@H]2O[C@H](COP(=O)(O)OP(=O)(O)OP(=O)(O)O)[C@@H](O)[C@H]2F)c(=O)[nH]1` [2′-F-UTP]: the IC50 in test [1] was more than 200 µM; in test [4] it was 91.6 µM. In addition, the IC90 in test [1] and in test [4] was more than 200 µM throughout. In test [2], the “misincorporation frequency relative to the natural dTTP/dNTP” value was 0.5%. Moreover, the “% 2′-F product” value in test [3] (F only) was 31.8^a %; in test [3] (Native:F ratio 1:1), “ND (not detected (integration peak area <1.0%))”; in test [3] (Native:F ratio 1:10), “ND (not detected (integration peak area <1.0%))”; in test [3] (Native:F ratio 1:100), “ND (not detected (integration peak area <1.0%))”. Further, the “% Native product” value is listed as 40.8^a % in test [3] (Native only (no 2′-F-NTP)), 32^a % in test [3] (Native:F ratio 1:1), 45.3^a % in test [3] (Native:F ratio 1:10) and 35.6^a % in test [3] (Native:F ratio 1:100).
`Nc1ncnc2c1ncn2[C@@H]1O[C@H](COP(=O)(O)OP(=O)(O)OP(=O)(O)O)[C@@H](O)[C@H]1F` [2′-F-ATP]: the IC50 was more than 200 µM in test [1] and 175 µM in test [4]. Moreover, the IC90 in test [1] and in test [4] was more than 200 µM in each case. In addition, the “% 2′-F product” value in test [3] (F only) was 42.6^a %; in test [3] (Native:F ratio 1:1), “ND (not detected (integration peak area <1.0%))”; in test [3] (Native:F ratio 1:10) it was “ND (not detected (integration peak area <1.0%))”; in test [3] (Native:F ratio 1:100) it was “ND (not detected (integration peak area <1.0%))”. Also, the “% Native product” value in test [3] (Native only (no 2′-F-NTP)) is listed as 69.2^a %; in test [3] (Native:F ratio 1:1), 67.8^a %; in test [3] (Native:F ratio 1:10), 63.5^a %; in test [3] (Native:F ratio 1:100), 51.4^a %.
With `Nc1ccn([C@@H]2O[C@H](COP(=O)(O)OP(=O)(O)OP(=O)(O)O)[C@@H](O)[C@H]2F)c(=O)n1` [2′-F-CTP], the IC50 in test [1] and in test [4] was more than 200 µM in each case. Moreover, the concentration for an effect of 90% (IC90) in test [1] and in test [4] was more than 200 µM in each case. Also, the “% 2′-F product” value is recorded as 58.7^a % in test [3] (F only), “ND (not detected (integration peak area <1.0%))” in test [3] (Native:F ratio 1:1), “ND (not detected (integration peak area <1.0%))” in test [3] (Native:F ratio 1:10) and 9.1^b % in test [3] (Native:F ratio 1:100). Besides, the “% Native product” value in test [3] (Native only (no 2′-F-NTP)) is recorded as 48.8^a %; in test [3] (Native:F ratio 1:1), 39.3^a %; in test [3] (Native:F ratio 1:10), 43.7^a %; in test [3] (Native:F ratio 1:100), 37.0^b %.
For `Nc1nc2c(ncn2[C@@H]2O[C@H](COP(=O)(O)OP(=O)(O)OP(=O)(O)O)[C@@H](O)[C@H]2F)c(=O)[nH]1` [2′-F-GTP], the concentration for half-maximal inhibition (IC50) in test [1] and in test [4] was more than 200 µM each time. For the same molecule, the 90% effect concentration (IC90) in test [1] and in test [4] was more than 200 µM in each case. For the same molecule, the “misincorporation frequency relative to the natural dTTP/dNTP” value in test [2] is 16%. Further, the “% 2′-F product” value in test [3] (F only) is recorded as 78.9^a %; in test [3] (Native:F ratio 1:1), “ND (not detected (integration peak area <1.0%))”; in test [3] (Native:F ratio 1:10) it was “ND (not detected (integration peak area <1.0%))”; in test [3] (Native:F ratio 1:100), 8.9^b %. The “% Native product” value is 95.0^a % in test [3] (Native only (no 2′-F-NTP)), 96.4^a % in test [3] (Native:F ratio 1:1), 83.4^a % in test [3] (Native:F ratio 1:10) and 69.2^b % in test [3] (Native:F ratio 1:100).
